Measurements published in the EternaBench riboswitch data.

Test system: MS2 coat protein
Experiment: apparent Kd, MS2 coat protein; higher = weaker binding; RNA-MaP array; FMN 200 µM where present
How it was run: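 The apparent Kd is reported as the median of filtered per-cluster binding-curve fits. To get these curves, designs transcribed by stalled E. coli RNA polymerase on Illumina sequencing-chip clusters were titrated with SNAP-549-labelled MS2 coat protein from 0.7 or 1.5 nM, doubling to 3 µM. Titrations were run without and then with constant ligand in 100 mM Tris-HCl pH 7.5, 80 mM KCl, 4 mM MgCl2, BSA, DTT, yeast tRNA and Tween-20, and green signal was normalised to red-channel RNA signal and control-cluster median Fmax.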

[1] = designed as: OFF switch for flavin mononucleotide, no ligand
[2] = ligand present: flavin mononucleotide, designed as: OFF switch for flavin mononucleotide
[3] = designed as: ON switch for flavin mononucleotide, no ligand
[4] = ligand present: flavin mononucleotide, designed as: ON switch for flavin mononucleotide

Row | Sequence | apparent Kd [1] | apparent Kd [2] | apparent Kd [3] | apparent Kd [4]
1 | AGGAAGUUAGGAUAUGCUGCUCGUCACUUGCGUGAUGAGUAGCAGAAGGAACAUGAGGAUCACCCAUGUAAAAA | 27.7 nM | 22.2 nM | – | –
2 | UGUCGGAGCAGAGGAUAUACAUGAGGAUCACCCAUGUAAAUGGAAGAAGACUGGAAACAGUCAAUGUAGAAGGCUGCUCCGACA | 125 nM | 694 nM | – | –
3 | GUAUACGAUGAGGAUAUAUGAUAUCAAAGCAUCAUAGAAGGCAUCACAUGAGGAUCACCCAUGUGAUCUUCUAG | 15.7 nM | 52.6 nM | – | –
4 | AACAGUACAGGAUAUACAUGAGGAUCACCCAUGUGAGAAUUAAGUGGCGAACCACAAAGUAGAAGGGUACUGGA | 59.6 nM | 197 nM | – | –
5 | ACGUAUAGAGGAUAUAGUGAAUAUUACAUGAGGAUCACCCAUGUUCUUCAAAGCAUAUUCCUAGAAGGCUGAUGAA | 44.8 nM | 83.6 nM | – | –
6 | GGUACCAACACAGGAUAUGCAAUCCUUUGGGUUGCAGAAGGGUGAAAACAUGAGGAUCACCCAUGUGGUACCGGGCGUGAGCCC | – | – | 473 nM | 39.8 nM
7 | AAGUAGAUCCGAGGAUAUACAAUCUGGAAACGGUACAUGAGGAUCACCCAUGUAGAAGGCGGAUCUACAGGUACUAAAGUACCA | 7.4 nM | 16.4 nM | – | –
8 | GGAAAUCAUGUAGGAUAUGCAUGGCGAAGCUACGCAGAAGGACAUGAGGAUCACCCAUGUUAUAGCGUCCGAUAAAGGAUGCAA | 117 nM | 164 nM | – | –
9 | UGUCGUAGCAGAGGAUAUUACAUGAGGAUCACCCAUGUAUGAACCAAUAGCUGGAAACAGCAAUGUAAGAAGGCUGCUCCGACA | 13.2 nM | 158 nM | – | –
10 | GCUCGAUGCGCUGAGCACAUGAGGAUCACCCAUGUAAAAUGUCAGGAUAUUUACGUGCUUUAUGUAGAGAAGGGACUAUCGAGC | – | – | 60.5 nM | 24.1 nM
11 | AUAUUAUUGAUCCAUUUUUUCAACAUGAGGAUCACCCAUGUGCAGGAUAUCGUGUGUUUUAUAAACGAGAAGGGCAAAUUCAUU | 82.6 nM | 218 nM | – | –
12 | CGUAUGUGAGGAUAUGACAAUGGUAUCUUCGGAUACCAUUGUCAGAAGGAACAUGAGGAUCACCCAUGUAGAUC | 53.2 nM | 110 nM | – | –
13 | AUACCACGAGGAUAUCGUCUAUAAUACAUGAGGAUCACCCAUGUUAUAUCUGUAAUGUUUCGAGAAGGCGUGUGUU | 18.9 nM | 14.6 nM | – | –
14 | AAUUGACACGUAGGAUAUCGAUCUAAAUUAACUCGAGAAGGACGCACAUGAGGAUCACCCAUGUUUAAUGGAGUAGACAUGUUG | 314 nM | 508 nM | – | –
15 | AAUUAUUCAGGAGGAUAUCCCAGGACAUGAGGAUCACCCAUGUUCGGGUUGCCCUCAUGAACGCCGGAGAAGGCCUGAACGAAU | 13 nM | 17.1 nM | – | –
16 | UUACUAUUGGAGAAGGGUCGAUCAUAUAGAAUGACAGGAUAUCCAACAUGAGGAUCACCCAUGUUUCACCCAUAUGAGGAUCAC | 102 nM | 31 nM | – | –
17 | GCACUUGCGUAGAAGGUACUAUAUAAUACACUGUAAGGAUAUACAUACAUGAGGAUCACCCAUGUAAAUGGAAUUUGCAAGUGC | – | – | 6.62 nM | 6.49 nM
18 | AAUGUGUGUCGAGGAUAUAUUAUAUGACAACAAACACAUACAUGAGGAUCACCCAUGUCCCAUGUAUAGAAGGCGAUGUGUGUG | – | – | 130 nM | 174 nM
19 | UGGAUCAUGGGAGGAUAUGGGAAGAUACAUGAGGAUCACCCAUGUUUAAGAAUGCCGAGAGGCAACUAGAAGGCCCAUGAUCCU | – | – | 1090 nM | 47.9 nM
20 | AGGUUGUGAGGAUAUUAGUUAUAUGAAUGGAGGAGUAUGGCUGAGAAGGCACAUGAGGAUCACCCAUGUAGAUC | 120 nM | 420 nM | – | –
21 | GGAGCAACAUGAGGAUCACCCAUGUAGGAUAUCGCUAUUGUAAUCAUGAAACAUGAUUACAAUAGCGAGAAGGACAUAUGCUGG | 24.9 nM | 27.3 nM | – | –
22 | UGAUAGGACAGAGGAUAUACGAAAGGCGAUCCAUACAUGAGGAUCACCCAUGUAGAAGGCUGUCCUAUCUAAGUCGGAAACGAC | 84.9 nM | 16.9 nM | – | –
23 | UUGCCUCGGAACAUGAGGAUCACCCAUGUGCUGCGGGCAACGUAGGAUAUGAUGGUACGCUACCAUCAGAAGGAUGAUGGUACC | – | – | 4.98 nM | 5.29 nM
24 | AUUGAGUGAGGAUAUCCCGCUGCCGUGCGACCAUGGAGCUGGGAGAAGGCACAUGAGGAUCACCCAUGUGAGUU | 19.3 nM | 45 nM | – | –
25 | CCGAGGCGAGGAUAUACAUGAGGAUCACCCAUGUCUGACCGACGCGCGCCAGGCAUAUGUAGAAGGCGCCGGAA | 31.5 nM | 138 nM | – | –
26 | GUCGGAAACGACAAAAGUAUGGAUCCAGAAGGCAUGUACAUGAGGAUCACCCAUGUCUAAAGAUAUGAGGAUAUGGAUCCAUAC | – | – | 6.71 nM | 5.18 nM
27 | CGAGCUCGUGUGAGGAUAUACCUAUGGAUACAUAGGUAGAAGGCACAUGAGGAUCACCCAUGUCCUAGAGCUCG | 92 nM | 679 nM | – | –
28 | UUUUAACAUGAGGAUCACCCAUGUGAGGAUAUCGAAAUUUAUAUUAAUAUUUUUAUUUCGAGAAGGCACAUUUU | 144 nM | 166 nM | – | –

Row | Sequence | apparent Kd [1] | apparent Kd [2] | apparent Kd [3] | apparent Kd [4]
29 | UGUUUCUUGUAAGGAUAUACUAGCGAUAAGCUAGUAGAAGGUACUGUCUUUUGUAUCUCAUAUUUACAUGAGGAUCACCCAUGU | – | – | 9.41 nM | 8.07 nM
30 | GCCGGAGCAGGAUAUCUAAUAUAUCACAUGAGGAUCACCCAUGUCCAGCGAAAGCUGGAGGGAGAAGGGCUCUGGC | 164 nM | 44.4 nM | – | –
31 | UUUCUUGAUGUCAGGAUAUCGGGCACAAAAUCUAACGAGAAGGGACAUGAGGAUCACCCAUGUACGUUUUUGGG | 92.9 nM | 249 nM | – | –
32 | CCGGAAACGGGUAGCUCACAUGAGGAUCACCCAUGUAAAACACAGGAUAUGGAUCCUAAUUGGAUCCAGAAGGGUGUGAGCUAC | – | – | 40.1 nM | 23.6 nM
33 | UACAGCGUAGAUAAUUAUGUUACAUGAGGAUCACCCAUGUCAUAGGAUAUGCAGUGGAAUACACUGCAGAAGGAUGCAUCGCUG | 14.7 nM | 18.5 nM | – | –
34 | CAGAGGAUGUAAGGAUAUCGUCAGGAUAACUGACGAGAAGGUACAUGAGGAUCACCCAUGUAUAUGAAAGAUAAUAAACCUCUG | 13.5 nM | 18.8 nM | – | –
35 | GAACAUGAGGAUCACCCAUGUUCUCCAGAAGGCCGUACAUUUAAAAGUGGAUGGAUUAGUAUUGCGGAGGAUAUGGAGGUGCAA | – | – | 102 nM | 61.1 nM
36 | GUAGCAUACGGAGGAUAUUCAUACCGGAAACGGACAUGAGGAUCACCCAUGUGGCGAAAGCCUUGGGAGAAGGCCGUAUGCUAC | – | – | 671 nM | 21.9 nM
37 | CUCAUGUGCGUCGGCAAGUUAACACAGGAUAUCCGAGAAAACAUGAGGAUCACCCAUGUAACUUCGGAGAAGGGUGAUGAGAGA | – | – | 64.9 nM | 23.1 nM
38 | CGACAUUUAGGAUAUACGGUUAUUGAGGUUUUUGUUAGUCGACAUGAGGAUCACCCAUGUAGAAGGAAAUGAGU | 34.6 nM | 49.4 nM | – | –
39 | GAGUGGAAGGCCGCUACAUGAGGAUCACCCAUGUGCUAAGCACAGGAUAUCGCGCGGACCCGGCGCGAGAAGGGUGACGGCCUG | – | – | 463 nM | 268 nM
40 | UACAUGAGGAUCACCCAUGUUUUGUCGUGUAUGGUAUUUAUCUAGGAUAUCAAUAUAUUUAUUUAUGAGAAGGAGAAUAUUAAU | 38 nM | 33.6 nM | – | –
41 | AAGGGACAUGAGGAUCACCCAUGUGAGGAUAUAUAAAUGUACCCGAUGGGAGUACACAAUAGAAGGCGCGGCUA | 40.7 nM | 32.8 nM | – | –
42 | UAUGUGAGAGGAUAUACUGAACCCAACCUAGAUUCUCACGAACAUGAGGAUCACCCAUGUAGAAGGCUCCGUGU | 124 nM | 394 nM | – | –
43 | UAAAUGUGAGGAUAUCAGGUGUGCUAGCGUACUGGUACAUCUGAGAAGGCACAUGAGGAUCACCCAUGUUCCUU | 16.8 nM | 61.3 nM | – | –
44 | GCGUACUGAGGAUAUACAUGAGGAUCACCCAUGUUUCACAGCAUAUGUGAAGUUUUUUGUAGAAGGCAGUAUGC | 29.6 nM | 163 nM | – | –
45 | AGCUAGUACGAAGGAUAUACAAACAUGAGGAUCACCCAUGUAUACAUGGUUUGAUGAGACUACAUGUAGAAGGUCGUACUAGCA | – | – | 506 nM | 796 nM
46 | AAAACGAAAGUCGAACGAUGUAGCAGAAGGACAUGAGGAUCACCCAUGUCAGCUGUAACAGCCAUGUAGGAUAUGCUACAUUUU | 5.47 nM | 6.35 nM | – | –
47 | AGCUGUGGCCGAGGAUAUCUGAAACUCAAAACCGAAAUAUAAUCGGACAUGAGGAUCACCCAUGUAGAGAAGGCGGUCUCAGCA | 165 nM | 307 nM | – | –
48 | AACGAUCUAGGAUAUACAUGAGGAUCACCCAUGUAAGAGCUCAAACCGAGCUCCCUCUGUAGAAGGAGGUCAAA | 54.5 nM | 45.9 nM | – | –
49 | GUAGCUAUCGGAGGAUAUUCAUGAUACAUGAGGAUCACCCAUGUUAAAAUGGGAGAAGGCCGAUAGCUACAAGAGCGAAAGCUC | – | – | 41.1 nM | 8.01 nM
50 | CUUCUGUGAGGAUAUGUUAGCUCCCAGAAUGUCGCUGGGAGACAGAAGGCACAUGAGGAUCACCCAUGUGGGCG | 35.2 nM | 175 nM | – | –
51 | UUGCGGUCAGGAUAUGCAUGGCGGGACUUGCGUCGUGGCGUGGAGAAGGGACAUGAGGAUCACCCAUGUGGAGG | 97.1 nM | 99.3 nM | – | –
52 | UUCCUGUCAGGAUAUGACUAGAGGCACGAAAGUGUGUUUAGUUAGAAGGGACAUGAGGAUCACCCAUGUAGUCC | 23.3 nM | 36.2 nM | – | –
53 | ACUGGUCGAGGAUAUACAUUCGUGCUUCGGCACGUAAGGUCACAUGAGGAUCACCCAUGUAGAAGGCGACCAGU | 40.1 nM | 207 nM | – | –
54 | GGCGGCGCGGGCCACCGCAGGGCCAGAAGGACAUGAGGAUCACCCAUGUGGCAGGACAGGGCGGUGUAGGAUAUGGCAGGCUCG | 11.9 nM | 43.3 nM | – | –
55 | ACAGAGGCUGACAUGAGGAUCACCCAUGUUAGAUUGUUAUGUCAGGAUAUUAUCUGGCAACCAGAUAAGAAGGGACCCUCUGUG | – | – | 31.2 nM | 8.45 nM
